This passage reports GFP response vs DMSO, GFP response relative to DMSO and GFP response, % of DMSO results from PubChem BioAssay.

Assay [1] is described as follows: hit retest on RPL19A-GFP reporter strain – cell-based, S. cerevisiae, flow cytometry, cherry picks, mother/daughter gates, confirmation (AID 2270;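 active = GFP response below 50% of the DMSO control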). The note with it: 3 h, at 10 µM, stronger effect = lower value, 100 = same GFP as DMSO wells.
A short description of assay [2]: yeast TOR pathway reporter LAP4-GFP change – cell-based, cherry picks, flow cytometry, mother/daughter gates, confirmation (AID 2271;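 active = GFP response above 150% of the DMSO control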;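 also: ratio of sample to DMSO plate mean so 100% equals DMSO level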). The note with it: S. cerevisiae LAP4-GFP strain, 3 h, at 10 µM, stronger effect = higher value, 100 means same as DMSO control. Put shortly:
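System: GFP-fusion yeast strain | Input: Yeast cells seeded at OD600 of 0.2 | Technique: HT flow cytometry, GFP fluorescence channel | Read-out: % GFP response vs DMSO | Dosing: Single test-compound dose, 10 µM final | Controls: Positive rapamycin (400 ng/mL), negative DMSO | Times: 3 h treatment at 30 °C with rotation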

Assay [3] can be described thus: TOR pathway reporter MEP2-GFP, retest of hits – S. cerevisiae, flow cytometry GFP, cherry picks, confirmation (AID 2272;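 active = GFP response above 150% of the DMSO control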;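 also: ratio of well signal to plate DMSO mean so 100% equals DMSO level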). The note with it: S. cerevisiae MEP2-GFP strain, 3 h, at 10 µM, stronger effect = higher value. A general note: A flow cytometer gives signals particle by particle.
Assay [4] can be described thus: yeast AGP1-GFP fluorescence change, single-dose – cell-based, flow cytometry, S. cerevisiae, cherry picks, confirmation (AID 2273).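 Also: median GFP channel fluorescence over the whole cell population gate.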 The note with it: S. cerevisiae AGP1-GFP strain, 3 h, at 10 µM.
A short description of assay [5]: TOR pathway CIT2 reporter hit retest – S. cerevisiae, GFP fusion, cherry picks, mother/daughter gates, confirmation (AID 2274). To be noted: S. cerevisiae CIT2-GFP strain, flow cytometry, 3 h, at 10 µM, stronger effect = higher value.
Setting [6] is: measured here: daughter cell gate.
Setting [7] is: measured here: mother cell gate.
Where [8] appears, read: measured here: daughter cell gate response.
Setting [9] is: measured here: mother cell gate response.

Active and inactive are the calls of the source.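 The calls were made as follows, unless noted: active = GFP response above 150% of the DMSO level; inconclusive = fewer than 70 events counted for a yeast strain; inactive = the rest.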

On to `COc1cc(N2C(=O)C=CC2=O)c(OC)cc1Cl`, for which the GFP response vs DMSO is 85.7% (inactive) in assay [1], 90% in assay [1] (setting [6]), 75% in assay [1] (setting [7]) and 133% (inactive) in assay [3]. The figures for the GFP response relative to DMSO in assay [2], in assay [2] (setting [8]) and in assay [2] (setting [9]) were 303% (active), 211% and 272%, respectively. In addition, the GFP response, % of DMSO is 108% (inactive) in assay [4], 90% (inactive) in assay [5], 96.5% in assay [5] (setting [6]) and 79.4% in assay [5] (setting [7]).
As to `O=C(O)c1ccc(Sc2ccccn2)c([N+](=O)[O-])c1`, the GFP response vs DMSO was 98% (inactive) in assay [1], 99.1% in assay [1] (setting [6]), 98.2% in assay [1] (setting [7]) and 102% (inactive) in assay [3]. Moreover, the GFP response relative to DMSO in assay [2] was 96.7% (inactive); in assay [2] (setting [8]), 97.6%; in assay [2] (setting [9]), 95.1%. In addition, the GFP response, % of DMSO in assay [4] is 97% (inactive); in assay [5], 99.7% (inactive); in assay [5] (setting [6]) it was 101%; in assay [5] (setting [7]), 98.5%.
Take `CC1CCN(S(=O)(=O)c2cccc(C(=O)Nc3nccs3)c2)CC1`: the GFP response vs DMSO in assay [1] was 101% (inactive); in assay [1] (setting [6]), 101%; in assay [1] (setting [7]), 101%; in assay [3] it was 100% (inactive). In addition, the figures for the GFP response relative to DMSO in assay [2], in assay [2] (setting [8]) and in assay [2] (setting [9]) were 92.6% (inactive), 95.6% and 93.1%, respectively. Also, the GFP response, % of DMSO in assay [4] was 95.4% (inactive); in assay [5], 107% (inactive); in assay [5] (setting [6]), 105%; in assay [5] (setting [7]), 105%.
For `COC(=O)c1ccc(/C=C/C(=O)c2ccc(OC)c(OC)c2)cc1`, the GFP response vs DMSO in assay [1] is 101% (inactive); in assay [1] (setting [6]), 101%; in assay [1] (setting [7]), 99.6%; in assay [3], 104% (inactive). Further, the GFP response relative to DMSO in assay [2] was 113% (inactive); in assay [2] (setting [8]), 110%; in assay [2] (setting [9]), 117%. Also, the GFP response, % of DMSO was 102% (inactive) in assay [4], 104% (inactive) in assay [5], 106% in assay [5] (setting [6]) and 102% in assay [5] (setting [7]).
For `N#CC(C(=O)NCc1ccccc1)c1nc2ccccc2nc1N1CCCC1` (stereo unspecified), the GFP response vs DMSO in assay [1] is 103% (inactive); in assay [1] (setting [6]) it was 102%; in assay [1] (setting [7]), 104%; in assay [3] it was 117% (inactive). The results for the GFP response relative to DMSO in assay [2], in assay [2] (setting [8]) and in assay [2] (setting [9]) were 114% (inactive), 108% and 117%, respectively. Further, the GFP response, % of DMSO in assay [4] was 99.6% (inactive); in assay [5], 111% (inactive); in assay [5] (setting [6]), 108%; in assay [5] (setting [7]), 109%.
With `O=C(O)CCc1ccc(-c2ccc(Br)cc2)o1`, the GFP response vs DMSO was 99.4% (inactive) in assay [1], 92.2% in assay [1] (setting [6]), 97% in assay [1] (setting [7]) and 99% (inactive) in assay [3]. Also, the GFP response relative to DMSO was 137% (inactive) in assay [2], 119% in assay [2] (setting [8]) and 129% in assay [2] (setting [9]). The GFP response, % of DMSO in assay [4] was 86.6% (inactive); in assay [5], 84.3% (inactive); in assay [5] (setting [6]) it was 81.2%; in assay [5] (setting [7]), 82.1%.
As for `Cc1ccc(CC2CC(=O)N(Cc3ccco3)C2=O)cc1` (stereo unspecified), the GFP response vs DMSO in assay [1] is 102% (inactive); in assay [1] (setting [6]), 101%; in assay [1] (setting [7]) it was 101%; in assay [3], 95.7% (inactive). Besides, the results for the GFP response relative to DMSO in assay [2], in assay [2] (setting [8]) and in assay [2] (setting [9]) were 93.8% (inactive), 97.2% and 94.2%, respectively. Further, the GFP response, % of DMSO in assay [4] is 99.2% (inactive); in assay [5] it was 107% (inactive); in assay [5] (setting [6]), 105%; in assay [5] (setting [7]), 109%.
As to `O=[N+]([O-])c1ccc(S(=O)(=O)c2ccccc2)nc1`, the GFP response vs DMSO was 84.5% (inactive) in assay [1], 96.4% in assay [1] (setting [6]), 77.4% in assay [1] (setting [7]) and 126% (inactive) in assay [3]. The GFP response relative to DMSO in assay [2] was 176% (active); in assay [2] (setting [8]), 156%; in assay [2] (setting [9]), 174%. The GFP response, % of DMSO in assay [4] was 114% (inactive); in assay [5], 108% (inactive); in assay [5] (setting [6]) it was 131%; in assay [5] (setting [7]) it was 91.5%.
With `COC(=O)C1CCN(C(=O)COC(=O)CCc2nc3ccccc3c(=O)[nH]2)CC1`, the GFP response vs DMSO in assay [1] was 98.8% (inactive); in assay [1] (setting [6]), 99.6%; in assay [1] (setting [7]) it was 99.8%; in assay [3], 99.5% (inactive). Moreover, the figures for the GFP response relative to DMSO in assay [2], in assay [2] (setting [8]) and in assay [2] (setting [9]) were 97.7% (inactive), 97.9% and 96.5%, respectively. The GFP response, % of DMSO is 98% (inactive) in assay [4], 99.3% (inactive) in assay [5], 102% in assay [5] (setting [6]) and 95.6% in assay [5] (setting [7]).
For the compound `O=C(C1CCN(Cc2nc(Cc3cccc(F)c3)no2)CC1)N1CCOCC1`, the GFP response vs DMSO is 99.5% (inactive) in assay [1], 99% in assay [1] (setting [6]), 99.8% in assay [1] (setting [7]) and 100% (inactive) in assay [3]. Also, the values for the GFP response relative to DMSO in assay [2], in assay [2] (setting [8]) and in assay [2] (setting [9]) were 96.2% (inactive), 100% and 97.2%, respectively. The GFP response, % of DMSO in assay [4] is 103% (inactive); in assay [5] it was 100% (inactive); in assay [5] (setting [6]), 99.7%; in assay [5] (setting [7]), 102%.
Regarding `COc1ccc(NC(=O)Nc2ccon2)c(OC)c1`, the GFP response vs DMSO in assay [1] was 101% (inactive); in assay [1] (setting [6]) it was 102%; in assay [1] (setting [7]), 99.5%; in assay [3] it was 99% (inactive). The GFP response relative to DMSO in assay [2] was 95.7% (inactive); in assay [2] (setting [8]), 94.2%; in assay [2] (setting [9]), 95.2%. For the same compound, the GFP response, % of DMSO is 106% (inactive) in assay [4], 103% (inactive) in assay [5], 99.2% in assay [5] (setting [6]) and 101% in assay [5] (setting [7]).
Take `N#Cc1cc(Sc2ccccn2)c([N+](=O)[O-])cc1C#N`: the GFP response vs DMSO in assay [1] is 107% (inactive); in assay [1] (setting [6]), 110%; in assay [1] (setting [7]) it was 106%; in assay [3], 143% (inactive). In addition, the GFP response relative to DMSO in assay [2] is 121% (inactive); in assay [2] (setting [8]), 123%; in assay [2] (setting [9]), 118%. Moreover, the GFP response, % of DMSO is 106% (inactive) in assay [4], 123% (inactive) in assay [5], 125% in assay [5] (setting [6]) and 120% in assay [5] (setting [7]).
Consider `CCCc1[nH]nc2c1C(c1cccnc1)C(C#N)=C(N)O2` (stereo unspecified), for which the GFP response vs DMSO is 98.6% (inactive) in assay [1], 97.9% in assay [1] (setting [6]), 99.2% in assay [1] (setting [7]) and 96.2% (inactive) in assay [3]. The GFP response relative to DMSO in assay [2] was 99.2% (inactive); in assay [2] (setting [8]), 97.6%; in assay [2] (setting [9]), 98.3%. For the same compound, the GFP response, % of DMSO in assay [4] was 103% (inactive); in assay [5], 101% (inactive); in assay [5] (setting [6]), 99.1%; in assay [5] (setting [7]), 99.7%.
As for `O=C(c1ccccc1F)N1CCN(c2cccc(C(F)(F)F)c2)CC1`, the GFP response vs DMSO was 98.2% (inactive) in assay [1], 97.6% in assay [1] (setting [6]), 96.5% in assay [1] (setting [7]) and 108% (inactive) in assay [3]. The GFP response relative to DMSO was 97.7% (inactive) in assay [2], 101% in assay [2] (setting [8]) and 96.4% in assay [2] (setting [9]). Besides, the GFP response, % of DMSO is 106% (inactive) in assay [4], 95.8% (inactive) in assay [5], 97.6% in assay [5] (setting [6]) and 94.9% in assay [5] (setting [7]).
With `CCC(Sc1nc(=O)cc(N)n1-c1ccccc1)C(=O)Nc1cc(C)on1` (stereo unspecified), the GFP response vs DMSO in assay [1] was 98.2% (inactive); in assay [1] (setting [6]) it was 98.8%; in assay [1] (setting [7]), 95.3%; in assay [3], 108% (inactive). Moreover, the GFP response relative to DMSO in assay [2] was 105% (inactive); in assay [2] (setting [8]), 105%; in assay [2] (setting [9]), 96.5%. Also, the GFP response, % of DMSO in assay [4] is 102% (inactive); in assay [5], 109% (inactive); in assay [5] (setting [6]), 111%; in assay [5] (setting [7]), 104%.
For the compound `N/C(Cc1ccc(Cl)cc1Cl)=N\OC(=O)c1ccccc1`, the GFP response vs DMSO in assay [1] is 99.2% (inactive); in assay [1] (setting [6]) it was 86.3%; in assay [1] (setting [7]), 89.4%; in assay [3], 125% (inactive). Besides, the GFP response relative to DMSO in assay [2] was 222% (active); in assay [2] (setting [8]), 145%; in assay [2] (setting [9]), 213%. The GFP response, % of DMSO in assay [4] was 105% (inactive); in assay [5] it was 181% (active); in assay [5] (setting [6]), 117%; in assay [5] (setting [7]), 157%.
